Assay [1] addresses T1, Androgen receptor (Homo sapiens) (UniProt P10275).
T1 sequence (whole entry): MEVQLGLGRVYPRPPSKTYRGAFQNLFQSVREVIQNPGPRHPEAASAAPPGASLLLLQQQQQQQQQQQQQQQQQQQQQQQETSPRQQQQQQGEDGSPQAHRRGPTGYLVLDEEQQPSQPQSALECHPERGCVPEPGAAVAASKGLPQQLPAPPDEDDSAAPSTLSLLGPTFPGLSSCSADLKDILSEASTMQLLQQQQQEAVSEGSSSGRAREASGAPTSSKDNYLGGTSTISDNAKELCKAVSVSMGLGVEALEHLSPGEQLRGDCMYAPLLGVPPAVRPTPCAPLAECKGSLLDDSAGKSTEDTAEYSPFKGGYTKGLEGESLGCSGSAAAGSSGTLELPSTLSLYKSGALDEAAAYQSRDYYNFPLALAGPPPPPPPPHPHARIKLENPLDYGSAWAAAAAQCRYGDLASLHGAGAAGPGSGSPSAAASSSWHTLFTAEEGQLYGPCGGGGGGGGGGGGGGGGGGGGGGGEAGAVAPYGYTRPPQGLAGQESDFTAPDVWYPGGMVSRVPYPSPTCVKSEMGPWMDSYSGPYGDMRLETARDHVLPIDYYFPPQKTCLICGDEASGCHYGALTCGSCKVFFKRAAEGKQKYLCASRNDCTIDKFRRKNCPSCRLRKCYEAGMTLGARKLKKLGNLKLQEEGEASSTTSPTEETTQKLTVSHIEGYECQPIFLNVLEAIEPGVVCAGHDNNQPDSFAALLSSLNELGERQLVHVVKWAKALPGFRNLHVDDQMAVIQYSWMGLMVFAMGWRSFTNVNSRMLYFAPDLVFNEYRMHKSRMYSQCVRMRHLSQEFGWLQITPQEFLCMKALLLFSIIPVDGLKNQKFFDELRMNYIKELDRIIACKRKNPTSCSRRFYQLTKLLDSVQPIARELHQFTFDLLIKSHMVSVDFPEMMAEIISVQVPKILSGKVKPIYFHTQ
The note with it: LNCaP, 10 uM.

Assay [2] addresses T2, Androgen receptor (Homo sapiens, UniProt P10275).
T2 sequence (P10275 whole entry): T1 sequence (whole entry)
Put plainly: Antagonist activity at androgen receptor in human LNCAP cells assessed as decrease in prostate specific antigen mRNA level after 20 hrs by real time RT-PCR analysis.

In assay [3] the target is T2, Androgen receptor. Put plainly: Antagonist activity at androgen receptor in human LNCAP cells assessed as decrease in transmembrane protease serine 2 mRNA level after 20 hrs by real time RT-PCR analysis. (In general: Quantitative PCR measures a nucleic acid by following its amplification.)
Assay [4] relates to LNCaP. In words: Cytotoxicity against human LNCAP cells after 3 days. The assay is classed as functional, cell-based. The note with it: 72 h.
In assay [5] the target is T1, Androgen receptor (Homo sapiens). Conditions: LNCaP, 10 uM. This is another data set of the same source.
For assay [6] the target is unchanged. The note with it: LNCaP, 10 uM. The source holds these as a separate data set.
For assay [7] the target is unchanged. Put plainly: Antagonist activity at androgen receptor in human LNCAP cells assessed as inhibition of R1881-induced transmembrane protease serine 2 mRNA expression after 20 hrs by real time RT-PCR analysis. In kind it is functional, cell-based. The gist of the method: (§1)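 LNCaP cells were first kept 3 days in phenol red-free RPMI 1640 with 10% charcoal-stripped FBS and 1% antibiotic-antimycotic. They were then exposed for 20 hr to compound at 10, 5 or 1 μM together with 0.5 nM R1881. PSA and TMPRSS2 mRNA were quantified by real-time RT-PCR against DMSO-treated controls.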

Assay [8] shares this target. Put plainly: Antagonist activity at androgen receptor in human LNCAP cells assessed as decrease in prostate specific antigen mRNA level at 2.5 uM after 20 hrs by real time RT-PCR analysis. The assay is classed as functional, cell-based. The method in brief:
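LNCaP prostate cancer cells (AR carries T877A ligand-binding-domain mutation) exposed to compound at 2.5 μM for 20 hr; PSA mRNA quantified by real-time RT-PCR and expressed relative to DMSO-treated control cells set to 1; mean values, n = 3.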

Assay [9] shares this target. The note with it: LNCaP, 10 uM. The source holds these as a separate data set.
Assay [10] has the same target. Put plainly: Antagonist activity at androgen receptor in human LNCAP cells assessed as inhibition of R1881-induced prostate specific antigen mRNA expression after 20 hrs by real time RT-PCR analysis relative to control. The assay is classed as functional, cell-based. The method in brief:
as §1

The target is the same in assay [11]. The note with it: LNCaP, 10 uM. The source holds these as a separate data set.
Assay [12] has the same target. Put plainly: Agonist activity at androgen receptor in human LNCAP cells assessed as potentiation of R1881-induced transmembrane protease serine 2 mRNA expression at 1 uM after 20 hrs by real time RT-PCR analysis. In kind it is functional, cell-based. The method in brief: as §1
The target is the same in assay [13]. In words: Agonist activity at androgen receptor in human LNCAP cells assessed as potentiation of R1881-induced prostate specific antigen mRNA expression at 1 uM after 20 hrs by real time RT-PCR analysis. The assay is classed as functional, cell-based. The method in brief: as §1

By inhibition is commonly meant the drop in the measured response relative to a control, in per cent. The term pIC50 denotes −log10 of the IC50, conventionally taken in molar units.

pIC50: −log10 of the molar value. Active and inactive are the calls of the source. No cut-off for these calls is given here.

For the compound `COc1ccccc1C(=O)/C=C/c1ccccc1[N+](=O)[O-]`, the inhibition result in assay [1] and in assay [9] was “Active” each time. The negative logarithm of the IC50 (pIC50) in assay [2] was 6.22; in [3], 6.12; in assay [4] it was 5.47. Also, the inhibition in assay [5] is 99%; in assay [6], “Dose-dependent effect”; in [7] it was “Dose-dependent effect”; in assay [8] it was 94%; in assay [10], “Dose-dependent effect”; in assay [11] it was 89%.

With `COc1ccc(OC)c(C(=O)/C=C/c2ccc(C#N)cc2)c1`, the inhibition in assay [8] was found to be 82%.

On to `COc1ccc(C(=O)/C=C/c2cccc(C(F)(F)F)c2)c(OC)c1OC`, for which, in assay [8], the inhibition worked out at 81%.

For the compound `COc1ccccc1C(=O)/C=C/c1ccccc1`, in assay [8], the inhibition was determined as 63%.

Turning to `COc1cccc(OC)c1C(=O)/C=C/c1ccc([N+](=O)[O-])cc1`, the inhibition in assay [8] came to 90%.

For `COc1ccccc1C(=O)/C=C/c1ccccc1C(F)(F)F`, the inhibition in assay [8] is 94%.

Take `COc1ccc(C(=O)/C=C/c2ccc(C#N)cc2)cc1OC`: the inhibition result in [7] is “Dose-dependent effect”; in assay [8], 85%; in assay [10] it was “Dose-dependent effect”.

In the case of `COc1ccc(C(=O)/C=C/c2cccc([N+](=O)[O-])c2)c(OC)c1OC`, the result in assay [12] and in [13] was Active. Also, the inhibition result was “Dose-dependent effect” in assay [7], 84% in assay [8] and “Dose-dependent effect” in assay [10].

Consider `COc1cccc(OC)c1C(=O)/C=C/c1ccc([N+](=O)[O-])cc1[N+](=O)[O-]`, for which, in assay [8], the inhibition turned out to be 81%.

`COc1ccc(C(=O)/C=C/c2ccc([N+](=O)[O-])cc2)cc1OC`: the inhibition entry in [7] and in assay [10] was “Dose-dependent effect” in each case.

`COc1ccc(C(=O)/C=C/c2ccc([N+](=O)[O-])cc2)c(OC)c1OC`: the inhibition result is “Dose-dependent effect” in assay [7], 84% in [8] and “Dose-dependent effect” in assay [10].

As to `COc1cccc(OC)c1C(=O)/C=C/c1cccc([N+](=O)[O-])c1`, the inhibition in assay [8] is 85%.

In the case of `COc1cccc(OC)c1C(=O)/C=C/c1ccccc1C(F)(F)F`, the inhibition in [8] came out at 87%.
